pIC50: −log10 of the molar value. Activity calls are given as the source filed them. The calls are words filed in the database; no cut-off is given here.
Key:
[1] = tested on: LNCaP; assay: Induction of cell cycle arrest in human LNCaP cells with IR-induced DNA damage assessed as reduction in number of cells at G2 phase at 10 uM incubated for 24 hrs in the presence of 5 Gy by PI-staining-based flow cytometry analysis; assay type: functional
How it was run: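 LNCaP cells given 5 Gy x-ray alone or with agent (10 μm, 24 h). Propidium iodide staining and flow cytometric DNA content analysis of cell cycle phases; performed in triplicate.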

[2] = Toxicity in mouse assessed as change in body weight; conditions: in vivo
How it was run: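 Body weight of castrated nude mice bearing LNCaP-caAck xenografts tracked during dosing at 4 mg/kg per injection (day 7, then days 11–27 every 4 days) versus DMSO-injected controls; morbidity also noted.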

[3] = molecular target: Mitogen-activated protein kinase kinase kinase 8 (Homo sapiens, UniProt P41279); assay: Inhibition of MAP3K8 (unknown origin) in the presence of [33P]ATP by kinase hotspot assay
Sequence of Mitogen-activated protein kinase kinase kinase 8 (P41279 whole entry): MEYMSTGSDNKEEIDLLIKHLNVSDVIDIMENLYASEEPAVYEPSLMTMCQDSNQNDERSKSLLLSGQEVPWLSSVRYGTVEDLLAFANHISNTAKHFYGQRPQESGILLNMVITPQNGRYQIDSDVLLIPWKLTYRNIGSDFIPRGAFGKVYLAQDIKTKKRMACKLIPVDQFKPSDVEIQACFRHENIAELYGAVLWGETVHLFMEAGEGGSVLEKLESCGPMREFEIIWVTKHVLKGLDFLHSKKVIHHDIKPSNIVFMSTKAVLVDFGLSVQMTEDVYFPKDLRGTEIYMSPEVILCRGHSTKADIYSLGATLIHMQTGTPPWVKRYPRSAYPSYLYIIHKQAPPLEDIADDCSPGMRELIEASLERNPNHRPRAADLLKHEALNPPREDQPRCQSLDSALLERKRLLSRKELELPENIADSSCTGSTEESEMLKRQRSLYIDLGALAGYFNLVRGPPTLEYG

[4] = molecular target: DNA-dependent protein kinase catalytic subunit (Homo sapiens, UniProt P78527); assay: Inhibition of DNA-PK (unknown origin) in the presence of [33P]ATP by kinase hotspot assay
[5] = molecular target: Serine/threonine-protein kinase mTOR (Homo sapiens, UniProt P42345); assay: Inhibition of mTOR (unknown origin) in the presence of [33P]ATP by kinase hotspot assay
[6] = molecular target: RAF proto-oncogene serine/threonine-protein kinase (Homo sapiens, UniProt P04049); assay: Inhibition of RAF1 (unknown origin) in the presence of [33P]ATP by kinase hotspot assay
Sequence of RAF proto-oncogene serine/threonine-protein kinase (P04049 whole entry): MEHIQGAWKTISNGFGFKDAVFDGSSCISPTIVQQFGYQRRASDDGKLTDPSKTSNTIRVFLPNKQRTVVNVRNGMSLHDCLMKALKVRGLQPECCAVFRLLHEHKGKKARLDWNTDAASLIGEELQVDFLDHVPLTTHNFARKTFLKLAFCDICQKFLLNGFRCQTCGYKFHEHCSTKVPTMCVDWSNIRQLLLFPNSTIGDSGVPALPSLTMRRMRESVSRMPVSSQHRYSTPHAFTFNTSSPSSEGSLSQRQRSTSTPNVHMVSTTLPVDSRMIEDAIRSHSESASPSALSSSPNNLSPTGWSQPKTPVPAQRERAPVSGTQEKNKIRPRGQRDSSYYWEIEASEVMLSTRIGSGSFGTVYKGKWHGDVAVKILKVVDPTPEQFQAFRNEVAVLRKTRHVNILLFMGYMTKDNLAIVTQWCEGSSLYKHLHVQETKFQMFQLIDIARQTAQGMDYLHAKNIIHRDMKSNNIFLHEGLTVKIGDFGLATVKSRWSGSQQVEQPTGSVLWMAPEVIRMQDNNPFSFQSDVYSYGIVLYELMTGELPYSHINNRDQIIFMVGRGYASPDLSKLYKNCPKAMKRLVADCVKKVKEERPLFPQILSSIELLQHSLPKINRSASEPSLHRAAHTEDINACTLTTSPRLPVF

[7] = molecular target: Tyrosine-protein kinase ABL1 (Homo sapiens, UniProt P00519); assay: Inhibition of ABL1 (unknown origin) in the presence of [33P]ATP by kinase hotspot assay
[8] = molecular target: Activated CDC42 kinase 1 (Homo sapiens, UniProt Q07912); assay: Inhibition of Ack1 (unknown origin) in the presence of [33P]ATP by kinase hotspot assay
[9] = molecular target: RAC-alpha serine/threonine-protein kinase (Homo sapiens, UniProt P31749); assay: Inhibition of AKT1 (unknown origin) in the presence of [33P]ATP by kinase hotspot assay
[10] = molecular target: RAC-gamma serine/threonine-protein kinase (Homo sapiens, UniProt Q9Y243); assay: Inhibition of AKT3 (unknown origin) in the presence of [33P]ATP by kinase hotspot assay
[11] = molecular target: Tyrosine-protein kinase receptor UFO (Homo sapiens, UniProt P30530); assay: Inhibition of AXL (unknown origin) in the presence of [33P]ATP by kinase hotspot assay
[12] = molecular target: Tyrosine-protein kinase BTK (Homo sapiens, UniProt Q06187); assay: Inhibition of BTK (unknown origin) in the presence of [33P]ATP by kinase hotspot assay
Sequence of Tyrosine-protein kinase BTK (Q06187 whole entry): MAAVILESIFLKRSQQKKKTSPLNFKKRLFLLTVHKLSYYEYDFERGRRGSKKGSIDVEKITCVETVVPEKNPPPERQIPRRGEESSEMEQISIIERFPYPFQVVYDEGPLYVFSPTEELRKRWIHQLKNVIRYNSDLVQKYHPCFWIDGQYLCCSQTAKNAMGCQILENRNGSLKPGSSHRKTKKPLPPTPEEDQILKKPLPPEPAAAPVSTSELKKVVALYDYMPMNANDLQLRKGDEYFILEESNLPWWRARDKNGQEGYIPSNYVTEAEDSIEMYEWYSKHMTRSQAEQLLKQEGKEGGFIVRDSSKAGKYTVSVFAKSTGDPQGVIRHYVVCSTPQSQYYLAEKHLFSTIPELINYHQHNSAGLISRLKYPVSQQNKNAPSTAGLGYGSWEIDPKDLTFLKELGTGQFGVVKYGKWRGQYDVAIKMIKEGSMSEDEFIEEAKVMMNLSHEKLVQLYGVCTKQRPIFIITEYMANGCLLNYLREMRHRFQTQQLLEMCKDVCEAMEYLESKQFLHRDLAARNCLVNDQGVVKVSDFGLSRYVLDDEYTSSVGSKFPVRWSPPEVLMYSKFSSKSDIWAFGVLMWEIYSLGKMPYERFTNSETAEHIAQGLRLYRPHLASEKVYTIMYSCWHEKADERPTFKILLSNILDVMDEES

[13] = molecular target: Serine/threonine-protein kinase Chk1 (Homo sapiens, UniProt O14757); assay: Inhibition of CHK1 (unknown origin) in the presence of [33P]ATP by kinase hotspot assay
[14] = tested on: LNCaP; assay: Antitumor activity against irradiated human LNCaP-caAck FLAG-tagged KD ATM expressing cells xenografted mouse assessed as inhibition of tumor growth at 4 mg/kg on day 12; assay type: functional, organism-based
How it was run: (§1)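 Castrated male nude mice received LNCaP-caAck cells transfected with FLAG-tagged kinase-dead or wild-type ATM constructs (CMV promoter), irradiated 1.5 Gy before injection. Inhibitor 4 mg/kg per injection starting day 12 after cell injection, then on days 15, 19, 23 and 27; n = 5 mice per group; tumor growth followed.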

[15] = molecular target: Receptor tyrosine-protein kinase erbB-2 (Homo sapiens, UniProt P04626); assay: Inhibition of HER2 (unknown origin) in the presence of [33P]ATP by kinase hotspot assay
Sequence of Receptor tyrosine-protein kinase erbB-2 (P04626 whole entry): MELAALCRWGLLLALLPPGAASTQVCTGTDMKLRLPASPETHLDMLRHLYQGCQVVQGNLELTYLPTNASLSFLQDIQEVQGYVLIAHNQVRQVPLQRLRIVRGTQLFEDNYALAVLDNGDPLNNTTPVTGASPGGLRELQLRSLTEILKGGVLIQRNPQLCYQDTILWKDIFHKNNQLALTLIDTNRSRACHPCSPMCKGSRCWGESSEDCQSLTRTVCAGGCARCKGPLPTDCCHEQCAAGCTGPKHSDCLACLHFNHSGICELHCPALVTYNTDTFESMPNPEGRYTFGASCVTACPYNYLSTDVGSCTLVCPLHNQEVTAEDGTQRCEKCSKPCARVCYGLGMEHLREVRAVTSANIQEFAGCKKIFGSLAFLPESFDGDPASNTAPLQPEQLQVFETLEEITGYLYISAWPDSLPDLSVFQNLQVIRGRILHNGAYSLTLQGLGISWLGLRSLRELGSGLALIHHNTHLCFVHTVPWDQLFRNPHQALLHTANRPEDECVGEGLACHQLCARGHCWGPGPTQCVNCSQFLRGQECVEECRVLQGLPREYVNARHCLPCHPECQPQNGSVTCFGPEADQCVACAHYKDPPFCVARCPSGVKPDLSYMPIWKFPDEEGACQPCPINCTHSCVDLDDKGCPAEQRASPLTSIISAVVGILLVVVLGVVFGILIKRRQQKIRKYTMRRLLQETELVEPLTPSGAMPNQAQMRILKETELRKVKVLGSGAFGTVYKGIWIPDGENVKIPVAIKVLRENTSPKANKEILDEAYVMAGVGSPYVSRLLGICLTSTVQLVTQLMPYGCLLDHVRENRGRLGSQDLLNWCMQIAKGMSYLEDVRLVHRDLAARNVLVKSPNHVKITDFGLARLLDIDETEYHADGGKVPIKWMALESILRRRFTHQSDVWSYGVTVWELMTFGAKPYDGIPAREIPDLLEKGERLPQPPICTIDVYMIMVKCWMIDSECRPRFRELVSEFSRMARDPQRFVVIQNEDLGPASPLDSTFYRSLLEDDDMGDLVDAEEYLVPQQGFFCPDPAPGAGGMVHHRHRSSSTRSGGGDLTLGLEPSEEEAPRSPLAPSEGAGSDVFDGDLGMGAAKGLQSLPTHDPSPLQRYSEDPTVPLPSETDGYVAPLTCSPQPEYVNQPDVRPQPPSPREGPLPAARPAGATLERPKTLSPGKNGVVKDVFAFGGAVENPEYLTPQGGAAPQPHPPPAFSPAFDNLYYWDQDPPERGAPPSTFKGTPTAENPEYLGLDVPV

[16] = molecular target: Mitogen-activated protein kinase 3 (Homo sapiens, UniProt P27361); assay: Inhibition of ERK1 (unknown origin) in the presence of [33P]ATP by kinase hotspot assay
[17] = molecular target: Glycogen synthase kinase-3 alpha (Homo sapiens, UniProt P49840); assay: Inhibition of GSK3alpha (unknown origin) in the presence of [33P]ATP by kinase hotspot assay
[18] = molecular target: Insulin-like growth factor 1 receptor (Homo sapiens, UniProt P08069); assay: Inhibition of IGF1R (unknown origin) in the presence of [33P]ATP by kinase hotspot assay
[19] = molecular target: Inhibitor of nuclear factor kappa-B kinase subunit alpha (Homo sapiens, UniProt O15111); assay: Inhibition of IKKalpha (unknown origin) in the presence of [33P]ATP by kinase hotspot assay
[20] = molecular target: Insulin receptor (Homo sapiens, UniProt P06213); assay: Inhibition of IR (unknown origin) in the presence of [33P]ATP by kinase hotspot assay
[21] = molecular target: Tyrosine-protein kinase JAK2 (Homo sapiens, UniProt O60674); assay: Inhibition of JAK2 (unknown origin) in the presence of [33P]ATP by kinase hotspot assay
[22] = molecular target: Vascular endothelial growth factor receptor 2 (Homo sapiens, UniProt P35968); assay: Inhibition of VEGFR2 (unknown origin) in the presence of [33P]ATP by kinase hotspot assay
[23] = molecular target: Tyrosine-protein kinase Lck (Homo sapiens, UniProt P06239); assay: Inhibition of LCK (unknown origin) in the presence of [33P]ATP by kinase hotspot assay
[24] = molecular target: Platelet-derived growth factor receptor alpha (Homo sapiens, UniProt P16234); assay: Inhibition of PDGFRalpha (unknown origin) in the presence of [33P]ATP by kinase hotspot assay
[25] = molecular target: Phosphatidylinositol 4,5-bisphosphate 3-kinase catalytic subunit alpha isoform (Homo sapiens, UniProt P42336); assay: Inhibition of PI3Kalpha (unknown origin) in the presence of [33P]ATP by kinase hotspot assay
[26] = molecular target: Phosphatidylinositol 4,5-bisphosphate 3-kinase catalytic subunit beta isoform (Homo sapiens, UniProt P42338); assay: Inhibition of PI3Kbeta (unknown origin) in the presence of [33P]ATP by kinase hotspot assay
Sequence of Phosphatidylinositol 4,5-bisphosphate 3-kinase catalytic subunit beta isoform (P42338 whole entry, canonical isoform): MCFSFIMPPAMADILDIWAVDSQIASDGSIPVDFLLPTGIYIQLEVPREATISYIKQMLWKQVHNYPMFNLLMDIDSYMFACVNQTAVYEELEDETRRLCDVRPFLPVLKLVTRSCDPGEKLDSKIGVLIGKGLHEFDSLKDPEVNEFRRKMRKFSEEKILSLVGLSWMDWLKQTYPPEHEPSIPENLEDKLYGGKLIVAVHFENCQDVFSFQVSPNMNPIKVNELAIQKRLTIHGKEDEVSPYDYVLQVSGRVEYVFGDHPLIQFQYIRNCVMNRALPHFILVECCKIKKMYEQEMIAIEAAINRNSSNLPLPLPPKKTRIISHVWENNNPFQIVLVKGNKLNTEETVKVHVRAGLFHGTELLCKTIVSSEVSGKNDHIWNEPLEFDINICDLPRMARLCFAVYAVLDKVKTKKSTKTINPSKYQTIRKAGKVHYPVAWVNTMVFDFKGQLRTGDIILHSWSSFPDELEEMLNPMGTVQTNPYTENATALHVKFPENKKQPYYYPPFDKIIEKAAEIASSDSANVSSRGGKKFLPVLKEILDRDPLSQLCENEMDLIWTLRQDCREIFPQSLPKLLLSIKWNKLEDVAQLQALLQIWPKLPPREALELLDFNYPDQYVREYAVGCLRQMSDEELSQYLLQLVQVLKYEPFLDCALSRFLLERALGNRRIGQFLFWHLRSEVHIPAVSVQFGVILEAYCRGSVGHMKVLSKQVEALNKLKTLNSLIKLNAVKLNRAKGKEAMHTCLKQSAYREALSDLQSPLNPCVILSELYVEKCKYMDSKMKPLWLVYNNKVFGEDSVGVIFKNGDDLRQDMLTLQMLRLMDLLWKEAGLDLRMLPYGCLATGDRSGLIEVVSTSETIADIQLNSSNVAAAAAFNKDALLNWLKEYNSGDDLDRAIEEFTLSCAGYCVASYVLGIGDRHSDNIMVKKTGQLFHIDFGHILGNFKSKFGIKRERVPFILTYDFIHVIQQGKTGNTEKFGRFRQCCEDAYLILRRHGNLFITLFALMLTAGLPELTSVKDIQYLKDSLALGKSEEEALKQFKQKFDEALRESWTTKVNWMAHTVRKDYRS

[27] = molecular target: Serine/threonine-protein kinase pim-1 (Homo sapiens, UniProt P11309); assay: Inhibition of PIM1 (unknown origin) in the presence of [33P]ATP by kinase hotspot assay
Sequence of Serine/threonine-protein kinase pim-1 (P11309 whole entry): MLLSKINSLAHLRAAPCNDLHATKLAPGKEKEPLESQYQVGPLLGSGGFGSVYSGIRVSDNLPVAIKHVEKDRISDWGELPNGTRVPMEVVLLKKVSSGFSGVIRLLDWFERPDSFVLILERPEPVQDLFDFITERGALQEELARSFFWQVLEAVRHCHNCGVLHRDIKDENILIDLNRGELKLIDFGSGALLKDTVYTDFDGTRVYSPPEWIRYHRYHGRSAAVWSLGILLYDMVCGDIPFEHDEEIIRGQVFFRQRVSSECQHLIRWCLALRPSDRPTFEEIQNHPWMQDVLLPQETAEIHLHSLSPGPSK

[28] = molecular target: Serine/threonine-protein kinase Sgk1 (Homo sapiens, UniProt O00141); assay: Inhibition of SGK1 (unknown origin) in the presence of [33P]ATP by kinase hotspot assay
Sequence of Serine/threonine-protein kinase Sgk1 (O00141 whole entry): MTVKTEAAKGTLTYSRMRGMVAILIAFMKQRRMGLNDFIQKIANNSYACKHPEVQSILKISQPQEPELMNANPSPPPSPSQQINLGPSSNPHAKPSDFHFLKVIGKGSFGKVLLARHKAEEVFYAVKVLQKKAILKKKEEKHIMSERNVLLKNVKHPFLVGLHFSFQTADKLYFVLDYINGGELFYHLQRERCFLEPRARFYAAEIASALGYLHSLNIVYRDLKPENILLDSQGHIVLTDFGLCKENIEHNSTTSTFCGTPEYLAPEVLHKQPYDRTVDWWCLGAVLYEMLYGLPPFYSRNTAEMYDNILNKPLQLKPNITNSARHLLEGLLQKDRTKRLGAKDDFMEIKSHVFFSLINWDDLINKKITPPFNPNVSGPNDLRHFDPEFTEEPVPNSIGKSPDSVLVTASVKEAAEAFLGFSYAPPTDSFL

[29] = molecular target: Tyrosine-protein kinase receptor TYRO3 (Homo sapiens, UniProt Q06418); assay: Inhibition of TYRO3 (unknown origin) in the presence of [33P]ATP by kinase hotspot assay
[30] = molecular target: Wee1-like protein kinase (Homo sapiens, UniProt P30291); assay: Inhibition of WEE1 (unknown origin) in the presence of [33P]ATP by kinase hotspot assay
[31] = tested on: LNCaP; assay: Induction of cell cycle arrest in human LNCaP cells with IR-induced DNA damage assessed as reduction in proportion of cells at G2 phase at 5 uM incubated for 24 hrs in the presence of 5 Gy by PI-staining-based flow cytometry analysis; assay type: functional; set-up: scale not given: the % may be the effect or the level left
How it was run: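 LNCaP cells left untreated, given 5 Gy x-ray, inhibitor (5 μm, 24 h), or both; harvested 16 h after irradiation. Nuclei processed with trypsin, trypsin inhibitor/RNase A, then propidium iodide; DNA content of 20,000 cells by flow cytometry, cell cycle modelled. Three independent experiments.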

[32] = tested on: LNCaP; assay: Induction of cell cycle arrest in human LNCaP cells with IR-induced DNA damage assessed as high number of cells with DSBs at 5 uM after 5 hrs in the presence of 15 Gy by flow cytometry analysis; assay type: functional, cell-based
[33] = tested on: LNCaP; assay: Antitumor activity against unirradiated human LNCaP-caAck expressing cells xenografted mouse assessed as reduction in tumor growth at 4 mg/kg on 7th day; assay type: functional; set-up: scale not given: the % may be the effect or the level left
How it was run: (§2)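 LNCaP-caAck cells (2 × 10⁶), unirradiated or irradiated 1.5 Gy, in PBS/Matrigel 1:1, injected subcutaneously into flanks of castrated male nude mice. Inhibitor 4 mg/kg per injection on day 7 post-implantation, then days 11, 15, 19, 23, 27; DMSO control; n = 8 per group. Caliper tumor volumes twice weekly; two independent experiments.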

[34] = tested on: LNCaP; assay: Antitumor activity against irradiated human LNCaP-caAck expressing cells xenografted mouse assessed as reduction in tumor growth at 4 mg/kg on 7th day; assay type: functional, organism-based; how it was run: as §2
[35] = tested on: LNCaP; assay: Antitumor activity against irradiated human LNCaP-caAck expressing cells xenografted mouse assessed as reduction in ATM expression level at 4 mg/kg on 7th day by immunohistochemical staining; assay type: functional, organism-based
How it was run: (§3)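 Irradiated (1.5 Gy) LNCaP-caAck xenografts in castrated nude mice dosed 4 mg/kg from day 7 (DMSO control) were excised, fixed, paraffin-embedded and sectioned. Sections stained with H&E, or for ATM by IHC: citrate pH 6.0 retrieval at 95 °C 30 min, rabbit monoclonal ATM antibody 1:300 overnight 4 °C, biotin secondary/streptavidin-peroxidase, DAB, hematoxylin counterstain.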

[36] = tested on: LNCaP; assay: Antitumor activity against irradiated human LNCaP-caAck expressing cells xenografted mouse assessed as necrosis at 4 mg/kg on 7th day by Hematoxylin and eosin staining; assay type: functional, organism-based; how it was run: as §3
[37] = tested on: LNCaP; assay: Antitumor activity against irradiated human LNCaP-caAck FLAG-tagged wild-type ATM expressing cells xenografted mouse assessed as inhibition of tumor growth at 4 mg/kg on day 12; assay type: functional, organism-based; how it was run: as §1
[38] = molecular target: Tyrosine-protein kinase Lyn (Homo sapiens, UniProt P07948)

O=c1cc(-c2cccc3c2Sc2ccccc2S3)oc(N2CCOCC2)c1
Activity [1]: Active

C[S+](C)[O-] [DIMETHYL SULFOXIDE]
Activity [2]: Non-Toxic

CN[C@@H]1C[C@H]2O[C@@](C)([C@@H]1OC)n1c3ccccc3c3c4c(c5c6ccccc6n2c5c31)C(=O)NC4 [STAUROSPORINE]
pIC50 ([3]; read-out: IC50): < 4.70 | IC50 [4]: Not Active | IC50 [5]: Not Active | IC50 [6]: Not Active

c1ccc(-c2oc3ncnc(NC[C@@H]4CCCO4)c3c2-c2ccccc2)cc1
pIC50 [7]: 6.15 | pIC50 [8]: 7.67 | IC50 [9]: Not Active | IC50 [10]: Not Active | IC50 [11]: Not Active | pIC50 [12]: 6.06 | IC50 [13]: Not Active | IC50 [3]: Not Active | IC50 [4]: Not Active | inhibition [14]: Active | IC50 [15]: Not Active | IC50 [16]: Not Active | IC50 [17]: Not Active | IC50 [18]: Not Active | IC50 [19]: Not Active | IC50 [20]: Not Active | IC50 [21]: Not Active | IC50 [22]: Not Active | pIC50 [23]: 6.36 | IC50 [5]: Not Active | IC50 [24]: Not Active | IC50 [25]: Not Active | IC50 [26]: Not Active | IC50 [27]: Not Active | IC50 [6]: Not Active | IC50 [28]: Not Active | IC50 [29]: Not Active | IC50 [30]: Not Active | Activity [31]: 38% | Activity [32]: Active | Activity [1]: Active | Activity [33]: ~50% | Activity [34]: Active | Activity [35]: Active | Activity [36]: Active | inhibition [37]: inactive | Activity [2]: Non-Toxic | pIC50 [38]: 6.46

Source: ChEMBL document CHEMBL5653609, “Ack1-mediated androgen receptor phosphorylation modulates radiation resistance in castration-resistant prostate cancer” (J Biol Chem, 2012)
